Data reported in publication PMC12423761 (RSC Advances, 2025).
Read-outs that look alike come from different tables or passages of the source.

What was measured:
[1] = system: MCF-7 (human breast adenocarcinoma) cells; experiment: Antiproliferative activity, LDH release assay, MCF-7; type: cell-based; details: MCF7, 48 h, read-out: IC50 (μM) ± SD MCF-7
In short: (§1)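 Cells were kept in RPMI-1640 with 10% heat-inactivated FBS and penicillin/streptomycin at 37 °C in 5% CO2. They were seeded at 1 × 10^4 per well, grown 18 h, then exposed to graded concentrations for 48 h, with doxorubicin as positive control. LDH was read in supernatant and in Triton X-100 lysate by kinetic A340 over 1 min, using pH 7.5 phosphate with 4.6 mM pyruvate and 0.4 mg mL−1 NADH. % release = released/total. Three experiments in triplicate; IC50 by probit analysis.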

[2] = system: HCT-116 (human colorectal carcinoma) cells; experiment: Antiproliferative activity, LDH release assay, HCT-116; type: cell-based; details: HCT-116, 48 h, read-out: IC50 (μM) ± SD HCT-116
In short: as §1

[3] = system: BJ-1 normal human skin fibroblast cells; experiment: Cytotoxicity on normal cells, LDH release assay, BJ-1; type: cell-based; details: for IC50: Homo sapiens, Skin fibroblast, 48 h, read-out: IC50 (μM) ± SD BJ-1; for toxic activity on healthy cells BJ-1: BJ-1 normal cells, LDH assay
In short: as §1

[4] = biological target: epidermal growth factor receptor (EGFR) (Homo sapiens, UniProt P00533); experiment: EGFR kinase inhibition assay; type: biochemical
Sequence of epidermal growth factor receptor (EGFR) (P00533 25-1210): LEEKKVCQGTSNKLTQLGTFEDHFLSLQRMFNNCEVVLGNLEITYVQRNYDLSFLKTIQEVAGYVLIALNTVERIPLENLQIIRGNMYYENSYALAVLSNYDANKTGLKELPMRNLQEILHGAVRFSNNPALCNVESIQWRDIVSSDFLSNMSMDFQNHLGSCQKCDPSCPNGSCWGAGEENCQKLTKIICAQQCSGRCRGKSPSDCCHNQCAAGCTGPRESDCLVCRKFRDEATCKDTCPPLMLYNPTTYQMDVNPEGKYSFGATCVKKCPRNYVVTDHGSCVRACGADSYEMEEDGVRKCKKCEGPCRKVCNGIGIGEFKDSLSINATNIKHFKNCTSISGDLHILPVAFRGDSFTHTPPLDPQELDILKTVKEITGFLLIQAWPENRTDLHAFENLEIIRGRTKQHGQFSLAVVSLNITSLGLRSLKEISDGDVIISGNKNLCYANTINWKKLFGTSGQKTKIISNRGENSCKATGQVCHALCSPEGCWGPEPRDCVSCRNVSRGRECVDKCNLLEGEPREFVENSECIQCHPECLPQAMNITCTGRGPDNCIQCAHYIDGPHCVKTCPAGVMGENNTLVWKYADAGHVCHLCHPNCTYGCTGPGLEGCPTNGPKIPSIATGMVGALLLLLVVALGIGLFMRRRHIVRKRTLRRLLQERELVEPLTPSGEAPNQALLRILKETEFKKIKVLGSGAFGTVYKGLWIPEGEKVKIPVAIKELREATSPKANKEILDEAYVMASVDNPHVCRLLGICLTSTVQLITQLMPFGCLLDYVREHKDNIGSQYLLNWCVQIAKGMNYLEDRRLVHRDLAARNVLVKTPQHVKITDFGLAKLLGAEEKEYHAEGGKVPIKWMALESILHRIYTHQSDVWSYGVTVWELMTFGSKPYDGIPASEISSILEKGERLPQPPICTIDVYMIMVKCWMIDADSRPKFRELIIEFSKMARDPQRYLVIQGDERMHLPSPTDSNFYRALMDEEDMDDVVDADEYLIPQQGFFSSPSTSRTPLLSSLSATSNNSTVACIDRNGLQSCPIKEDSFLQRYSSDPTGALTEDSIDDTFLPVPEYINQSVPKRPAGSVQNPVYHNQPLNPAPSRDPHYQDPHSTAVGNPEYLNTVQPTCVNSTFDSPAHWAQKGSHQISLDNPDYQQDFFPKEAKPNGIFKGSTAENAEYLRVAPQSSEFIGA

[5] = biological target: histone deacetylase 1 (HDAC1) (Homo sapiens, UniProt Q13547); experiment: Fluorogenic HDAC1 inhibition assay; type: biochemical
Sequence of histone deacetylase 1 (HDAC1) (Q13547 whole entry): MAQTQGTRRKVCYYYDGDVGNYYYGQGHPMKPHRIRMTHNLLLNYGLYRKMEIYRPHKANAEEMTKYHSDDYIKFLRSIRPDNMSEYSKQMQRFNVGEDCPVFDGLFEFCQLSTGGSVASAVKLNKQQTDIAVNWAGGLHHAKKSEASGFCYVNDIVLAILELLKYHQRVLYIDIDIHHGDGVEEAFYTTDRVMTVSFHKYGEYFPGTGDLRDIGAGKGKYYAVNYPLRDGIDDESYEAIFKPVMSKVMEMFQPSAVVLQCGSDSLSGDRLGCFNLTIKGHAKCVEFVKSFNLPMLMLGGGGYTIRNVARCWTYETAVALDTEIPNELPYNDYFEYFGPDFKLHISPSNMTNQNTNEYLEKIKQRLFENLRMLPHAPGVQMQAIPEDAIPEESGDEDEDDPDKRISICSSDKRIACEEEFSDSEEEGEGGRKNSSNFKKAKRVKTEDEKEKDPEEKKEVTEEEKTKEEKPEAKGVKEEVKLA

[6] = biological target: ERK1 (extracellular signal-regulated kinase 1) (Homo sapiens, UniProt P27361); experiment: ERK1 kinase assay; type: biochemical
Sequence of ERK1 (extracellular signal-regulated kinase 1) (P27361 whole entry): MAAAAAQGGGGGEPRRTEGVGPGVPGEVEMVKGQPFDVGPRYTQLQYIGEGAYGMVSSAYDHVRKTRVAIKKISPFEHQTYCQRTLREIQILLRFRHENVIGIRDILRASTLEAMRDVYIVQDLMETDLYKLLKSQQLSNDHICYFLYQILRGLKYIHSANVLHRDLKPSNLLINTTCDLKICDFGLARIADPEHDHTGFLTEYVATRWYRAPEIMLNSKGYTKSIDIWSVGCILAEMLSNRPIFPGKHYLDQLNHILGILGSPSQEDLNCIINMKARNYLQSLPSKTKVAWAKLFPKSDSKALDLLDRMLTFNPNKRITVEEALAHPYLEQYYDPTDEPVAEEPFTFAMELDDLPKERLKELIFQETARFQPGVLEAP

MCF-7 cells [7] = experiment: Cell-cycle analysis by flow cytometry; type: cell-based, human; details: MCF-7, 48 h; control 10.98%
MCF-7 cells [8] = experiment: Apoptosis assay, Annexin V-FITC/PI flow cytometry; type: cell-based, human; details: MCF-7, 48 h
[9] = system: Ehrlich ascites carcinoma (EAC) cells; experiment: Ehrlich ascites carcinoma; type: in vivo, female BALB/c mice; details: EAC-bearing mice; for total volume of collected ascitic fluid: i.p. 2 mg kg^−1 twice weekly × 2 weeks; for Avg. volume of ascitic fluid (mL) [packed cell volume] / Viable cell count (×10^6 cells per mL) / Cell-growth inhibition (%): i.p. 2 mg kg^−1 × 2 weeks; for Avg. volume of ascitic fluid (mL) [packed cell volume]: EAC control 10.5; for Viable cell count (×10^6 cells per mL): trypan blue, EAC control 33; for Cell-growth inhibition (%): vs EAC control viable cell count
In short: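 Female BALB/c mice (25 ± 3 g) received 1 × 10^6 EAC cells i.p. in 100 μL PBS (>95% trypan-blue viability). On day 3, mice were grouped (n = 8). Dosing was i.p.: test compound 2 mg kg−1 twice weekly × 2 weeks, DMSO vehicle, or doxorubicin 2 mg kg−1 once weekly. Endpoint: ascitic volume measured, fluid spun 1200×g for 10 min, viable cells counted by 0.4% trypan blue on a hemocytometer. Growth inhibition = (control − treated)/control × 100.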

[10] = system: Ehrlich solid carcinoma (ESC); experiment: Ehrlich solid carcinoma; type: in vivo, male BALB-c mice; details: intratumoral 2 mg kg^−1, two doses weekly for two weeks

| IC50 [1] [µM] | IC50 [2] [µM] | Compound | IC50 [3] [µM] | also measured |
| --- | --- | --- | --- | --- |
| 5 ± 0.2 | 2.6 ± 0.1 | COc1ccc(N=Nc2sc(=NN=C(C)c3c(O)c4ccccc4oc3=O)n(C)c2C)cc1 [3b, 4-Hydroxy-3-(-1-((-5-(-(4-methoxyphenyl)diazenyl)-3,4-dimethylthiazol-2(3H)-ylidene) hydrazono)ethyl)-2H-chromen-2-one] | 27 ± 2.2 |  |
| 2.6 ± 0.1 | 3.1 ± 0.1 | CCn1c(C)c(N=Nc2ccc(OC)cc2)sc1=NN=C(C)c1c(O)c2ccccc2oc1=O [3c, 3-(1-((-3-Ethyl-5-(-(4-methoxyphenyl)diazenyl)-4-methylthiazol-2(3H)-ylidene) hydrazono)ethyl)-4-hydroxy-2H-chromen-2-one] | 27 ± 2.1 |  |
| 5.1 ± 0.2 | 2.8 ± 0.1 | CC(=NN=c1[nH]c(C)c(N=Nc2ccc([N+](=O)[O-])cc2[N+](=O)[O-])s1)c1c(O)c2ccccc2oc1=O [3d, 3-(-1-((-5-(-(2,4-Dinitrophenyl)diazenyl)-4-methylthiazol-2(3H)-ylidene)hydrazono)ethyl)-4-hydroxy-2H-chromen-2-one] | 26.7 ± 2.3 |  |
| 2.9 ± 0.2 | 2.8 ± 0.2 | CC(=NN=c1[nH]c(C)c(N=Nc2ccc(F)cc2)s1)c1c(O)c2ccccc2oc1=O [3g, 3-(-1-((-5-(-(4-Fluorophenyl)diazenyl)-4-methylthiazol-2(3H)-ylidene)hydrazono)ethyl)-4-hydroxy-2H-chromen-2-one] | 30.6 ± 3.3 |  |
| 2.8 ± 0.2 | 3 ± 0.2 | CC(=NN=c1sc(N=Nc2ccc(F)cc2)c(C)n1C)c1c(O)c2ccccc2oc1=O [3h, 3-(-1-((-5-(-(4-Fluorophenyl)diazenyl)-3,4-dimethylthiazol-2(3H)-ylidene)hydrazono)ethyl)-4-hydroxy-2H-chromen-2-one] | 27.5 ± 2.5 |  |
| 5.4 ± 0.3 | 11.6 ± 1.1 | CC(=NN=c1sc(N=Nc2ccc(Cl)cc2)c(C)n1C)c1c(O)c2ccccc2oc1=O [3k, 3-(-1-((-5-(-(4-Chlorophenyl)diazenyl)-3,4-dimethylthiazol-2(3H)-ylidene)hydrazono)ethyl)-4-hydroxy-2H-chromen-2-one] | 25.8 ± 2.1 |  |
| 12.7 ± 1.1 | 33.8 ± 3.1 | CC(=NN=c1[nH]c(C)c(N=Nc2ccc(Br)cc2)s1)c1c(O)c2ccccc2oc1=O [3m, 3-(-1-((-5-(-(4-Bromophenyl)diazenyl)-4-methylthiazol-2(3H)-ylidene)hydrazono)ethyl)-4-hydroxy-2H-chromen-2-one] | > 500 | toxic activity on healthy cells BJ-1 [3]: non-significant toxic activities; IC50 [4]: 0.08 ± 0.003 µM; IC50 [5]: 1.01 ± 0.034 µM; IC50 [6]: 0.339 ± 0.013 µM; cells in the G2/M phase (MCF-7 cells [7]): 29.71%; late apoptosis (MCF-7 cells [8]; control 0.14%): 5.57%; early apoptosis (MCF-7 cells [8]; control 0.61%): 14.67%; necrosis (MCF-7 cells [8]; control 2.16%): 3.51%; total volume of collected ascitic fluid [9]: significant reduction; Avg. volume of ascitic fluid (mL) [packed cell volume] [9]: 6 mL; Viable cell count (×10^6 cells per mL) [9]: 13 ×10^6 cells per mL; Cell-growth inhibition (%) [9]: 60.61%; tumor volume of Ehrlich solid carcinoma [10]: reduced to a level comparable to that of the doxorubicin group |
| 22.9 ± 2.3 | 29.8 ± 2.5 | CCn1c(C)c(N=Nc2ccc(Br)cc2)sc1=NN=C(C)c1c(O)c2ccccc2oc1=O [3o, 3-(-1-((-5-(-(4-Bromophenyl)diazenyl)-3-ethyl-4-methylthiazol-2(3H)-ylidene)hydrazono)ethyl)-4-hydroxy-2H-chromen-2-one] | > 500 | toxic activity on healthy cells BJ-1 [3]: non-significant toxic activities |

Further lines, the compound ahead of its results:

| Compound | IC50 [1] [µM] | IC50 [2] [µM] | IC50 [3] [µM] | also measured |
| --- | --- | --- | --- | --- |
| COc1ccc(N=Nc2sc(=NN=C(C)c3c(O)c4ccccc4oc3=O)[nH]c2C)cc1 [3a, 4-Hydroxy-3-(-1-((-5-(-(4-methoxyphenyl)diazenyl)-4-methylthiazol-2(3H)-ylidene) hydrazono)ethyl)-2H-chromen-2-one] | 3.1 ± 0.1 | 3.2 ± 0.1 | 24.8 ± 2.1 |  |
| CCn1c(C)c(N=Nc2ccc([N+](=O)[O-])cc2[N+](=O)[O-])sc1=NN=C(C)c1c(O)c2ccccc2oc1=O [3f, 3-(-1-((-5-(-(2,4-Dinitrophenyl)diazenyl)-3-ethyl-4-methylthiazol-2(3H)-ylidene)hydrazono)ethyl)-4-hydroxy-2H-chromen-2-one] | 2.6 ± 0.1 | 2.9 ± 0.2 | 25.6 ± 2.5 |  |
| CCn1c(C)c(N=Nc2ccc(F)cc2)sc1=NN=C(C)c1c(O)c2ccccc2oc1=O [3i, 3-(-1-((-3-Ethyl-5-(-(4-fluorophenyl)diazenyl)-4-methylthiazol-2(3H)-ylidene)hydrazono)ethyl)-4-hydroxy-2H-chromen-2-one] | 3 ± 0.1 | 3.1 ± 0.2 | 34.3 ± 2.5 |  |
| CC(=NN=c1[nH]c(C)c(N=Nc2ccc(Cl)cc2)s1)c1c(O)c2ccccc2oc1=O [3j, 3-(-1-((-5-(-(4-Chlorophenyl)diazenyl)-4-methylthiazol-2(3H)-ylidene)hydrazono)ethyl)-4-hydroxy-2H-chromen-2-one] | 3.1 ± 0.2 | 12.7 ± 1.2 | 27 ± 2.3 |  |
| CCn1c(C)c(N=Nc2ccc(Cl)cc2)sc1=NN=C(C)c1c(O)c2ccccc2oc1=O [3l, 3-(-1-((-5-(-(4-Chlorophenyl)diazenyl)-3-ethyl-4-methylthiazol-2(3H)-ylidene)hydrazono)ethyl)-4-hydroxy-2H-chromen-2-one] | 4.8 ± 0.3 | 2.8 ± 0.1 | 26.2 ± 2.4 |  |
| CC(=NN=c1sc(N=Nc2ccc(Br)cc2)c(C)n1C)c1c(O)c2ccccc2oc1=O [3n, 3-(-1-((-5-(-(4-Bromophenyl)diazenyl)-3,4-dimethylthiazol-2(3H)-ylidene)hydrazono)ethyl)-4-hydroxy-2H-chromen-2-one] | 12.3 ± 1.2 | 31.8 ± 3.3 | > 500 | toxic activity on healthy cells BJ-1 [3]: non-significant toxic activities; IC50 [4]: 0.35 ± 0.011 µM; IC50 [5]: 3.88 ± 0.131 µM; total volume of collected ascitic fluid [9]: significant reduction; Avg. volume of ascitic fluid (mL) [packed cell volume] [9]: 8 mL; Viable cell count (×10^6 cells per mL) [9]: 22 ×10^6 cells per mL; Cell-growth inhibition (%) [9]: 33.33%; tumor volume of Ehrlich solid carcinoma [10]: more significant in the group administered with compound 3m than in the group administered with compound 3n |
| COc1cccc2c1C(=O)c1c(O)c3c(c(O)c1C2=O)C[C@@](O)(C(=O)CO)C[C@@H]3O[C@H]1C[C@H](N)[C@H](O)[C@H](C)O1 [Doxorubicin, reference compound] | 5.6 ± 0.3 | 6.5 ± 0.5 | 32.1 ± 3.1 | Avg. volume of ascitic fluid (mL) [packed cell volume] [9]: 4 mL; Viable cell count (×10^6 cells per mL) [9]: 9 ×10^6 cells per mL; Cell-growth inhibition (%) [9]: 72.72% |
| Cc1cc(Nc2ncc3c(n2)N(C)C(=O)N(c2cc(NC(=O)c4cccc(C(F)(F)F)c4)ccc2C)C3)n(C)n1 [pluripotin, reference compound] |  |  |  | IC50 ([6]; read-out: ERK inhibition IC50): 0.171 ± 0.006 µM |
